High-throughput results (PubChem)
TDP2 inh – TDP2 (human) inhibition, absorbance primary screen | O95551 | recombinant TDP2, T5PNP hydrolysis, p-nitrophenol absorbance 415 nm | inhibition, % at 12.8 µM | 370,000 compounds, 0.34% hits;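 active = inhibition above the mean of all tested compounds plus 3 SD, set per campaign, cut at about 25% in these data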;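 also: 0% = DMSO with enzyme and 100% = buffer with substrate but no TDP2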
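Test system: Human TDP2 enzyme | Reagent: 5 mM T5PNP | Compound dosing: 12.8 µM single point, 1% DMSO | Incubation: Enzyme reaction with compound for 2 h at 37 °C | Technique: p-Nitrophenol epi absorbance | Read-out: % inhibition relative to enzyme-containing and enzyme-free wells | Benchmarks: High control without enzyme, low control DMSO plus TDP2 | Replicates: Singlicate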
LEDGF integ inh – blocks HIV-1 LEDGF/p75-dependent DNA integration; TR-FRET IN-LEDGF/p75 DNA integration, Eu/Cy5; inhibition, % at 3.7 µM; 370,000 compounds, 0.64% hits; AID 743269;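 active = inhibition above the screen-wide mean plus 3 SD, cut at about 13% in these data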;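 also: signal is the Cy5 over europium emission ratio at 671 and 618 nm; 0% = plate median of compound wells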
UHRF1 MBD2 ctr – UHRF1 methyl-DNA binding inhibition | AID 687016 | 370,000 compounds, 0.75% hits | inhibition, % at 4.4 µM | Q96T88 | UHRF1 binding to methylated oligo, TR-FRET; in the data active = inhibition above about 21%;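 also: UHRF1 SRA domain binding a hemimethylated CpG hairpin DNA probe; 0% = median of test compound wells and 100% = reference inhibitor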
Target sequence (Q96T88 whole entry, looked up, the tested form may be a part): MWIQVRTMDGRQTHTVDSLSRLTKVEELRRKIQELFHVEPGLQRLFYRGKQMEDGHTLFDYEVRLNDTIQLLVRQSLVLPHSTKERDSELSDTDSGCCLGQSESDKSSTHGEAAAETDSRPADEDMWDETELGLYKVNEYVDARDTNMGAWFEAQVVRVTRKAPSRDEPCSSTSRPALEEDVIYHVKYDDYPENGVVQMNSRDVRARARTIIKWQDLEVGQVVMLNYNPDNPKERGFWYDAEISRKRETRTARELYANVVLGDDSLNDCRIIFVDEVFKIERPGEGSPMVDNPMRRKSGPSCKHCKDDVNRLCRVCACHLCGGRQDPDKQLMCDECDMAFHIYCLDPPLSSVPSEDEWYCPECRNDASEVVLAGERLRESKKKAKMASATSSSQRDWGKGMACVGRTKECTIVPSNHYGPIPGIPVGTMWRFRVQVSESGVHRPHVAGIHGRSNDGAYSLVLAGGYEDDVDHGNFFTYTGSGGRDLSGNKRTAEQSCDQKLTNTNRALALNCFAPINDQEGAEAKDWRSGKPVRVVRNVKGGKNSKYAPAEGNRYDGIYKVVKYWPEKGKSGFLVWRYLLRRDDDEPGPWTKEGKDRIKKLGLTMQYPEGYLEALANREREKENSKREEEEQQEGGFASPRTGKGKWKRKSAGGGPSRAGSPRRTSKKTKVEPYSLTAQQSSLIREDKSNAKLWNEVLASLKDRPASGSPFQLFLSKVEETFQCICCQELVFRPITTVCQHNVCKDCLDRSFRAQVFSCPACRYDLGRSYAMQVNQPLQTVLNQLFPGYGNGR
DDE Tn7 FP inh – disrupts Tn7 cyclic peptide binding to fibrin D-Dimer-E complex. P02675. FP displacement of FITC-Tn7 peptide from fibrin DD(E); 0% = median of compound wells per plate. inhibition, % at 8.3 µM. 370,000 compounds, 0.13% hits. AID 720508;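 active = inhibition above the mean of compounds falling within the control limits plus 3 SD of them, cut at about 14% in these data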;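 also: 0% = plate median of compound wells and 100% = 10 µM Aha-Tn7 peptide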
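Assay system: Human fibrin DD(E) protein | Medium: Tris buffer with calcium and detergent, pH 7.8 | Reagent: 0.1 µM fluorescent Tn7 | Compound dosing: Single point at 8.3 µM | Times: 10 min preincubation, 3 h with tracer, room temperature | Detection: Fluorescence polarization of the labelled Tn7 tracer | Controls: Aha-Tn7 high control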
Tn6 DDE FP – DD(E)-Tn6 binding inhibition, primary FP screen | inhibition, % at 8.3 µM | 370,000 compounds, 0.21% hits | Fibrin DD(E) TRITC-Tn6 fluorescence polarization displacement;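 active = inhibition above a per-campaign cutoff: mean of compounds within control limits plus 3 SD, cut at about 15% in these data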;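 also: 0% = median of all compound wells on the plate and 100% = blocking peptide control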
MBD2 DNA inh – MBD2-methylated oligo binding inhibition. Q9UBB5. TR-FRET, MBD2 binding to methylated oligonucleotide. inhibition, % at 4.4 µM. 370,000 compounds, 0.31% hits. AID 686964; in the data active = inhibition above about 13%
An asterisk follows results filed as active. Rows were chosen to be rich in hits. Some 1.9% of all compounds tested hit in one or more screens of this group.

SMILES | TDP2 inh | LEDGF integ inh | UHRF1 MBD2 ctr | DDE Tn7 FP inh | Tn6 DDE FP | MBD2 DNA inh
Cc1cccc(N(C(=O)c2snc(C(N)=O)c2N)C(C(=O)NC2CCCC2)c2ccc(C)o2)c1 (centres undefined) | 12.4 | -1.7 | 69.6* | 1.0 | -3.5 | 2.2
COc1ccc2[nH]c3c(C)c4ccncc4c(C)c3c2c1 | 12.5 | 4.1 | 35.6* | -7.9 | -10.7 | 32.6*
CCCN1CCCc2cc(CN)ccc21 | 65.5* | 35.3* | 12.4 | 4.8 | 4.8 | 3.4
Cc1cc(C)nc(SCc2ccc(F)cc2)n1 | 11.8 | 0.3 | 22.8* | 4.2 | -5.0 | 10.0
O=[N+]([O-])c1cc(Br)cc(/C=N/n2cnnc2)c1O | -1.9 | 1.3 | 39.9* | 0.8 | 0.1 | -12.3
C/C(=N/NC(=O)C1CC1(c1ccccc1)c1ccccc1)c1ccco1 (centres undefined) | -0.5 | -0.5 | 27.8* | 7.5 | 5.9 | 1.8
CN(Cc1ccc(Cl)c(Cl)c1)C(=O)C1CC(=O)N(c2ccc3c(c2)OCCO3)C1 (centres undefined) | 0.3 | -0.8 | 2.5 | 3.8 | 0.8 | 2.8
O=C1CC(c2ccccc2)CC(=O)C1=CN1CCCC1 (centres undefined) | -2.6 | -2.1 | 67.7* | 0.4 | -3.2 | 2.3
COC(=O)CCCCC1SCC2NC(=O)NC21O (centres undefined) | 7.3 | 41.4* | -0.9 | 1.0 | -0.8 | -0.2
CCn1c2c(n(C(C)=O)c1=O)C=C(C(=O)N1CCCC1)C(C)C(c1ccccc1)=C2 (centres undefined) | -6.5 | -2.3 | 2.7 | 6.7 | -3.5 | 2.2
Nc1cc2nsnc2cc1Br | 92.0* | 48.2* | 4.4 | -6.0 | 2.2 | 3.3
COC(=O)c1cc(-c2cccc3ccccc23)c(=O)n2c1CCC2 | 0.6 | -0.9 | 2.6 | 11.6 | -0.3 | 0.8
COc1ccc(Nc2nc3ccccc3nc2-n2nc(C)cc2C)cc1 | 5.6 | -3.4 | 1.3 | 3.0 | 8.4 | 0.1
CN(Cc1cccc(F)c1)C(=O)C1CC(=O)N(c2ccc3c(c2)OCCO3)C1 (centres undefined) | 1.4 | -4.5 | 60.1* | 6.3 | 6.8 | 5.1
CC(C)N1CCC(C)(C(=O)Nc2cccc(Oc3ccccc3)c2)C1 (centres undefined) | 5.2 | -2.8 | 30.7* | 4.1 | 3.9 | -0.7
COc1ccc(OCc2nn3c(-c4ccco4)nnc3s2)cc1 | -6.6 | 0.5 | -1.3 | -0.7 | 0.3 | -6.0
COc1ccc(C(=O)Nn2c(CC(C)C)nc3cc(OC)c(OC)cc3c2=O)c(OC)c1 | -0.7 | -4.8 | 34.3* | 0.2 | -2.7 | 2.4
C[C@@H]1CCCN1c1cccc2c1S(=O)(=O)N1CC[C@H](C1)O2 | -6.5 | -1.8 | 1.5 | 4.0 | 6.1 | 4.3
Cc1ccc(C2=NN(CCC(=O)NC3CCCC3)C(=O)CC2)cc1 | 16.7 | 7.6 | 22.8* | -0.8 | -2.7 | 2.0
COCC#Cc1ccc2c(c1)O[C@H](CN(C)C(=O)c1ccccc1)[C@@H](C)CN([C@H](C)CO)S2(=O)=O | -1.7 | -8.3 | 0.2 | -1.7 | 1.1 | 0.3
Cc1ccc2c(c1)-c1c(cnn1CC(=O)NCCc1ccc(Cl)cc1)CO2 | -1.2 | -2.9 | 0.9 | 7.9 | -3.4 | 1.9
CC1(C(=O)NC2CCCCC2)CCC(=O)N1Cc1cccnc1 (centres undefined) | -3.7 | 0.1 | -0.1 | -6.7 | 0.4 | -0.9
Cc1[nH]n(-c2ccccc2)c(=O)c1C(C[N+](=O)[O-])c1ccccc1Cl (centres undefined) | 3.2 | -3.4 | -7.6 | -1.0 | 6.6 | -7.6
FC(F)(F)c1ccccc1NC(=S)NC1CCN(Cc2ccccc2)CC1 | -4.2 | -2.2 | 36.6* | 1.0 | -2.6 | -0.8
CSCCC1NC(=O)N(C(C)C(=O)Nc2cc(Cl)cc(Cl)c2)C1=O (centres undefined) | -0.3 | -2.8 | 23.9* | 0.2 | -1.0 | 5.5
SMILES | TDP2 inh | LEDGF integ inh | UHRF1 MBD2 ctr | DDE Tn7 FP inh | Tn6 DDE FP | MBD2 DNA inh
O=C(O)c1ccc(N=Nc2c(O)[nH]c3ccc(Br)cc23)cc1 | -1.2 | 6.9 | 1.9 | -2.1 | -2.3 | 0.2
CC1CCN(C(=O)c2ccc(COc3ccccc3Cl)o2)CC1 | -3.0 | 0.9 | 3.1 | -2.9 | -2.2 | 1.5
Cc1cc(C)n2c(SCC(C)C)nnc2n1 | 7.1 | 1.3 | -0.8 | 10.7 | 4.6 | 4.4
COc1ccc(C(=O)/C(=C/N(C)C)S(=O)(=O)c2ccccc2)cc1 | -3.2 | 2.9 | 54.7* | -7.2 | 2.0 | 2.8
COCCCOc1cc(NCc2ccccc2)c2ncn(C(C)C)c2c1 | 13.1 | 4.3 | -5.0 | -0.6 | -6.2 | -5.3
CC(=O)N1CCc2cc(S(=O)(=O)NCCC(=O)Nc3cccc(C)c3)ccc21 | 3.1 | -1.1 | 21.9* | -4.3 | 6.6 | 6.1
CSc1nn(CCC#N)c(=O)[nH]c1=O | -14.4 | 1.6 | 7.8 | 1.2 | -5.4 | 1.6
Cc1ccccc1N(C(=O)c1snc(C(N)=O)c1N)C(C)C(=O)NC1CCCCC1 (centres undefined) | -7.1 | 1.7 | -0.6 | 7.7 | -3.4 | 0.6
NC(=O)Nc1ccc(C(=O)OCC(=O)N(Cc2ccccc2)C2CCS(=O)(=O)C2)cc1 (centres undefined) | -1.5 | -1.9 | 4.5 | 1.8 | 0.9 | 3.8
COC(=O)C12C=C3CC(c4ccc(C(F)(F)F)cc4)=C3C(=O)N1Cc1[nH]c3ccccc3c1C2 (centres undefined) | -10.1 | 2.6 | -2.7 | -5.4 | 4.5 | -6.3
Cc1ccc(S(=O)(=O)N2CCC(C(=O)Nc3nnc(-c4ccc(F)cc4)s3)CC2)cc1 | 5.2 | 3.3 | 24.5* | -2.6 | 2.1 | 10.6
Cc1ccc(S(=O)(=O)N2OC(c3ccccc3)C[C@H]2CC=C(c2ccccc2)c2ccccc2)cc1 (some centres undefined) | 2.8 | 1.0 | 11.9 | -2.0 | 2.5 | 9.9
CC(=O)N1CC=CC1(C)C(=O)O (centres undefined) | -3.5 | -1.2 | 30.9* | 1.8 | 3.0 | -1.6
CN(N=Cc1ccc2c(c1)OCO2)C(=O)c1ccccc1N | 0.8 | -0.2 | 1.2 | -3.4 | 0.4 | 0.2
CCCCNC(=S)N(C)N=C1CCC(c2ccccc2)CC1 (centres undefined) | 3.5 | 4.9 | 2.1 | 0.2 | -1.3 | 7.5
N#Cc1ccc(S(=O)(=O)N2CCCc3nc(-c4ccc(F)cc4)ccc32)cc1 | 5.6 | -0.3 | -0.1 | 3.2 | -2.4 | 1.3
O=C(CCNc1n[nH]c(=O)[nH]c1=O)N1CCCCC1 | -8.1 | 1.7 | 2.5 | -5.4 | -0.1 | 0.6
